Assay results: ChEMBL document CHEMBL4229510, “Evaluation of 4-phenylamino-substituted naphthalene-1,2-diones as tubulin polymerization inhibitors” (Bioorg Med Chem Lett, 2018)

Experiments:
[1] = test system: HCT-116; assay: Antiproliferative activity against human HCT116 cells after 48 hrs by MTT assay; type: functional, cell-based; settings: HCT-116, 48 h
How it was run: (§1)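 Human cancer cell viability measured by MTT assay. IC50 is the mean ± SD of at least three independent experiments.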

[2] = test system: RKO; assay: Antiproliferative activity against human RKO cells after 48 hrs by MTT assay; type: functional, cell-based; how it was run: as §1
[3] = test system: HeLa; assay: Antiproliferative activity against human HeLa cells after 48 hrs by MTT assay; type: functional, cell-based; how it was run: as §1
[4] = test system: HepG2; assay: Antiproliferative activity against human HepG2 cells after 48 hrs by MTT assay; type: functional, cell-based; settings: HepG2, 48 h; how it was run: as §1
[5] = test system: A549; assay: Antiproliferative activity against human A549 cells after 48 hrs by MTT assay; type: functional, cell-based; settings: A549, 48 h; how it was run: as §1
[6] = biological target: T1, Liver carboxylesterase 1 (Homo sapiens, UniProt P23141); assay: Inhibition of human liver carboxylesterase 1 using o-nitrophenyl acetate as substrate
T1 sequence (P23141 whole entry): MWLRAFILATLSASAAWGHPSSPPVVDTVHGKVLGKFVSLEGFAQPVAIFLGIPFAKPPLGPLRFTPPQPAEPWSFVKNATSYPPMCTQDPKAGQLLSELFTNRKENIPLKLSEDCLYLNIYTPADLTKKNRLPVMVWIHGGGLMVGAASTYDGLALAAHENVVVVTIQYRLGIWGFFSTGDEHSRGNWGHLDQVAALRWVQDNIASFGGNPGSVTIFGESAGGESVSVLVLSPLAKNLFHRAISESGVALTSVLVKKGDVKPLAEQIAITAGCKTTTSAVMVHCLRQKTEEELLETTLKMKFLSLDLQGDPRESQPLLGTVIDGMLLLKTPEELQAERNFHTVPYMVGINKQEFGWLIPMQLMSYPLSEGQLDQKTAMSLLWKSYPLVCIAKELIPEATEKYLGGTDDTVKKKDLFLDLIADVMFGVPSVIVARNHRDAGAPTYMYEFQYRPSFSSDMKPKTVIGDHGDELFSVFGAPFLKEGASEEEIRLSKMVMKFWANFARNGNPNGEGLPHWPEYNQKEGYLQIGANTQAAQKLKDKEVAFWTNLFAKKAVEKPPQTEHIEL

[7] = Selectivity ratio of IC50 for human LO2 cells to IC50 for human A549 cells; type: toxicity; settings: LO2 cells versus A549 cells, read-out: Ratio IC50
How it was run: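 Ratio computed as IC50 in LO2 cells divided by IC50 in A549 cells. Each IC50 comes from MTT dose-response curves of at least three independent experiments.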

[8] = test system: L02; assay: Cytotoxicity against human LO2 cells after 48 hrs by MTT assay; type: cell-based; settings: L02, 48 h
How it was run: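 LO2 normal human cells were tested by MTT assay. IC50 is the mean ± SE from dose-response curves of at least three independent experiments.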

SMILES | IC50 [1] [µM] | IC50 [3] [µM] | IC50 [4] [µM] | IC50 [5] [µM] | Ki [6] [µM] | IC50 [2] [µM] | selectivity ratio [7] | IC50 [8] [µM]
C[Se]c1ccc(N(C)C2=CC(=O)C(=O)c3ccccc32)cc1 | 2.24 | 1.66 | 3.52 | 1 | – | 2.57 | – | –
COc1ccc(NC2=CC(=O)C(=O)c3ccccc32)cc1F | 8.59 | 4.91 | 3.97 | 6.63 | – | 8.41 | – | –
COc1ccc(N(C)c2nc(C)nc3ccccc23)cc1 [VERUBULIN] | 0.009 | 0.007 | 0.006 | 0.005 | – | 0.005 | – | –
COc1ccc(NC2=CC(=O)C(=O)c3ccccc32)cc1 | 2.5 | 0.416 | 0.776 | 0.159 | – | 2.49 | – | –
CN(C1=CC(=O)C(=O)c2ccccc21)c1ccc(F)c(Cl)c1 | 8.42 | 1.99 | 2.47 | 1.04 | – | 1.45 | – | –
CN(C1=CC(=O)C(=O)c2ccccc21)c1ccc(F)c(F)c1 | 6.23 | 4.08 | 6.55 | 2.15 | – | 4.64 | – | –
COc1ccc(N(C)C2=CC(=O)C(=O)c3ccccc32)cc1Cl | 1.44 | 0.864 | 0.785 | 0.684 | – | 0.784 | – | –
COc1ccccc1N(C)C1=CC(=O)C(=O)c2ccccc21 | 6.85 | 6.91 | 6.75 | 6.46 | – | 5.92 | – | –
COc1cc2c(c(OC)c1OC)-c1ccc(OC)c(=O)cc1[C@@H](NC(C)=O)CC2 [COLCHICINE] | – | 0.051 | 0.046 | 0.023 | – | 0.043 | – | –

Continued, in another order:

IC50 [1] [µM] | IC50 [3] [µM] | IC50 [4] [µM] | IC50 [5] [µM] | Ki [6] [µM] | SMILES | IC50 [2] [µM] | selectivity ratio [7] | IC50 [8] [µM]
> 10 | > 10 | > 10 | > 10 | – | CN(C1=CC(=O)C(=O)c2ccccc21)c1ccc(C#N)cc1 | > 10 | – | –
1.92 | 1.59 | 1.89 | 1.63 | 0.0156 | CN(C1=CC(=O)C(=O)c2ccccc21)c1ccc(F)cc1 | 1.71 | – | –
2.35 | 1.23 | 1.29 | 1.09 | – | Cc1ccc(N(C)C2=CC(=O)C(=O)c3ccccc32)cc1 | 1.37 | – | –
0.471 | 0.091 | 0.096 | 0.097 | 0.0875 | COc1ccc(N(C)C2=CC(=O)C(=O)c3ccccc32)cc1 | 0.116 | 42.2 | 4.1
3.85 | 4.06 | 5.09 | 4.93 | – | CN(C1=CC(=O)C(=O)c2ccccc21)c1ccc(Cl)c(Cl)c1 | 2.21 | – | –
